Results as given in ChEMBL document CHEMBL1145589, “Discovery of benzamide tetrahydro-4H-carbazol-4-ones as novel small molecule inhibitors of Hsp90” (Bioorg Med Chem Lett, 2008).
pIC50, pKd: −log10 of the molar value.

Columns and labels:
SK-BR-3 [1] = assay: Inhibition of Her2 degradation in human SKBR3 cells by ELISA; type: functional, cell-based
In short: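 Cellular ELISA in SKBR3 cells treated 24 h with compound, then methanol-fixed; Her2 detected with mouse anti-Her2 primary and peroxidase-conjugated anti-mouse secondary antibody; IC50 determined.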

[2] = Binding affinity to Hsp90 in pig spleen extract by Bradford protein assay; type: tissue-based, Sus scrofa
A-375 [3] = assay: Inhibition of cell proliferation in human A375 cells; type: functional, cell-based
In short: (§1)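 Cells seeded in 96-well plates; compound added 24 h later, then growth continued for a further 72 or 144 h depending on the line's growth rate before proliferation was measured.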

[4] = Inhibition of pErk in AU565 cells; type: cell-based
SK-MEL-5 = assay: Inhibition of cell proliferation in human SKMEL5 cells; type: functional, cell-based; in short: as §1
MCF7 = assay: Inhibition of cell proliferation in human MCF7 cells; type: functional, cell-based; in short: as §1
MDA-MB-231 = assay: Inhibition of cell proliferation in human MDA-MB-231 cells; type: functional, cell-based; in short: as §1
SW-620 = assay: Inhibition of cell proliferation in human SW620 cells; type: functional, cell-based; in short: as §1
LNCaP = assay: Inhibition of cell proliferation in human LNCAP cells; type: functional, cell-based; in short: as §1
HT-29 = assay: Inhibition of cell proliferation in human HT29 cells; type: functional, cell-based; in short: as §1
A-375 [5] = assay: Induction of Hsp70 in human A375 cells; type: functional, cell-based
In short: (§2)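 High content imaging: A375 cells treated 24 h with compound, fixed in 4% PBS-buffered formalin, probed with anti-Hsp70 or anti-phospho-S6 primary antibodies, then TRITC- or FITC-conjugated secondaries, and imaged.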

NCI-H460 = assay: Inhibition of cell proliferation in human NCI-H460 cells; type: functional, cell-based; in short: as §1
PC-3 = assay: Inhibition of cell proliferation in human PC3 cells; type: functional, cell-based; in short: as §1
SK-BR-3 [6] = assay: Inhibition of Her2 degradation in human SKBR3 cells
[7] = Inhibition of pS6 in A375 cells; type: cell-based; details: A-375; in short: as §2

SMILES | pIC50 (SK-BR-3 [1]) | pKd [2] | other results
N#Cc1cc(-n2c3c(c4ccccc42)C(=O)CCC3)ccc1C(N)=O | < 4.30 | < 5.00 | 
CC1CC(=O)c2c(n(-c3ccc(C(N)=O)c(NC4CC4)c3)c3ccccc23)C1 (centres undefined) | 5.15 |  | 
COCCNc1cc(-n2c3c(c4cc(F)ccc42)C(=O)CCC3)ccc1C(N)=O | 5.39 | 6.11 | 
NC(=O)c1ccc(-n2c3c(c4cc(F)ccc42)C(=O)CCC3)cc1NC1CC1 | 5.89 | 6.60 | 
COCCNc1cc(-n2c3c(c4ccccc42)C(=O)CCC3)ccc1C(N)=O | 5.05 |  | 
NC(=O)c1ccc(-n2c3c(c4cc(F)ccc42)C(=O)CCC3)cc1NCCCN1CCOCC1 | 5.55 | 5.96 | 
NC(=O)c1ccc(-n2c3c(c4cc(F)ccc42)C(=O)CCC3)cc1NN1CCOCC1 | 5.80 | 6.57 | 
CC1CC(=O)c2c(n(-c3ccc(C(N)=O)c(NCC4CC4)c3)c3ccccc23)C1 (centres undefined) | 5.16 | 5.54 | 
NC(=O)c1ccc(-n2c3c(c4ccccc42)C(=O)CCC3)cc1NCc1ccccc1 | < 5.00 | < 5.00 | 
NC(=O)c1ccc(-n2c3c(c4ccccc42)C(=O)CCC3)cc1Nc1ccccc1 | 5.68 | 6.00 | 
NC(=O)c1ccc(-n2c3c(c4ccccc42)C(=O)CCC3)cc1NC1CCC(O)CC1 (centres undefined) | 5.92 | 6.05 | 
COc1cc(-n2c3c(c4ccccc42)C(=O)CCC3)ccc1C(N)=O | < 4.30 | < 5.00 | 
C=CCNc1cc(-n2c3c(c4cc(F)ccc42)C(=O)CCC3)ccc1C(N)=O | 5.27 | 6.60 | 
NC(=O)c1ccc(-n2c3c(c4cc(F)ccc42)C(=O)CCC3)cc1NCc1cccnc1 | 5.19 | 5.96 | 
NC(=O)c1ccc(-n2c3c(c4ccccc42)C(=O)CCC3)cc1NC1CCOCC1 | 6.25 | 6.39 | pIC50 (A-375 [3]): 6.40; pIC50 [4]: 6.23; pIC50 (SK-MEL-5): 6.47; pIC50 (MCF7): 6.54; pIC50 (MDA-MB-231): 6.02; pIC50 (SW-620): 6.59; pIC50 (LNCaP): 6.15; pIC50 (HT-29): 6.43; pIC50 (A-375 [5]): 6.64; pIC50 (NCI-H460): 6.05; pIC50 (PC-3): 6.09; pIC50 (SK-BR-3 [6]): 6.25; pIC50 [7]: 7.15
NC(=O)c1ccc(-n2c3c(c4ccccc42)C(=O)CCC3)cc1NC1CCC1 | 5.17 | 6.51 | 
CC1(C)CC(=O)c2c(n(-c3ccc(C(N)=O)cc3)c3ccccc23)C1 | < 4.30 | 6.12 | 
NC(=O)c1ccc(-n2c3c(c4ccccc42)C(=O)CCC3)cc1NCc1ccncc1 | 5.30 | 6.09 | 
CN(C)CCNc1cc(-n2c3c(c4cc(F)ccc42)C(=O)CCC3)ccc1C(N)=O | 4.47 | 5.92 | 
CC1(C)CC(=O)c2c(n(-c3ccc(C(N)=O)c(Nc4ccccc4)c3)c3ccccc23)C1 |  | < 5.00 | 
COc1ccc(CNc2cc(-n3c4c(c5ccccc53)C(=O)CCC4)ccc2C(N)=O)cc1 | < 5.00 | < 5.00 | 
CC1(C)CC(=O)c2c(n(-c3ccc(C(N)=O)c(NC4CC4)c3)c3ccccc23)C1 | 6.21 | 6.46 | 
CCCNc1cc(-n2c3c(c4ccccc42)C(=O)CCC3)ccc1C(N)=O | 5.28 | 6.46 | 
NC(=O)c1ccc(-n2c3c(c4ccccc42)C(=O)CCC3)cc1NC1CC1 | 5.27 | 6.46 | 
NC(=O)c1ccc(-n2c3c(c4ccccc42)C(=O)CCC3)cc1Br | < 5.00 | < 5.00 | 
NC(=O)c1ccc(-n2c3c(c4ccccc42)C(=O)CCC3)cc1NCCN1CCCC1 | 4.51 | 5.72 | 
NC(=O)c1ccc(-n2c3c(c4ccccc42)C(=O)CCC3)cc1NCC1CC1 | 5.89 | 6.57 | 
NC(=O)c1ccc(-n2c3c(c4ccccc42)C(=O)CCC3)cc1 | < 4.30 | 5.74 | 
CC1CC(=O)c2c(n(-c3ccc(C(N)=O)c(Br)c3)c3ccccc23)C1 (centres undefined) |  | < 5.00 | 
NC(=O)c1ccc(-n2c3c(c4ccccc42)C(=O)CCC3)cc1N | < 5.00 | 5.54 | 
